From ChEMBL document CHEMBL3286338, “SAR studies on hydropentalene derivatives--Important core units of biologically active tetramic acid macrolactams and ptychanolides” (Bioorg Med Chem, 2014) come the findings set out here.

For one test, the system named is L929. Description: Antiproliferative activity against mouse L929 cells by MTT assay. Type of test: functional, cell-based. In a few lines: (§1)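 Cells kept in supplier-recommended media at 37 °C, 10% CO2. Serial dilutions added to a cell suspension (50,000 per mL) and incubated 5 d alongside blank and solvent controls. MTT then added to 0.5 mg mL^-1 final for 2 h, and formazan precipitate collected by centrifugation. Run as two parallel experiments; activity taken as mean relative to controls set at 100%.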

Test [1] is described as follows: Antiproliferative activity against human KB-3-1 cells by MTT assay. It counts as functional, cell-based. In a few lines:
as §1
(Tetrazolium dyes change colour on reduction, which living cells bring about.)

In general, IC50 refers to the midpoint of a concentration-inhibition curve. Read a low IC50 as greater potency in that assay. As to `C=CC[C@@H]1[C@@H]2[C@@H](CC(=O)[C@H]2CC=C)C[C@H]1O`, the concentration for half-maximal inhibition (IC50) (in the test with L929; in test [1]) was more than 40 µg/mL in each case.

Turning to `C=CC[C@H]1C(=O)C[C@@H]2[C@@H](C)[C@H](O[Si](c3ccccc3)(c3ccccc3)C(C)(C)C)C[C@@H]21`, the half-maximal inhibitory concentration (IC50) is 17.8 µM with L929 and 6.9 µM in test [1].

As for `C=CCC[C@H]1CC(=O)[C@@H]2C=CC(=O)[C@H]12` (racemic), the IC50 in the test on L929 was determined as 20 µM; in test [1], 16.3 µM.

Turning to `C[C@@H]1[C@@H]2[C@@H](CC(=O)[C@H]2C)C[C@H]1O[Si](c1ccccc1)(c1ccccc1)C(C)(C)C`, the IC50 in the test with L929 came out at 14.8 µM; in test [1] it was 7.4 µM.

The compound `C[C@@H]1[C@H](O[Si](c2ccccc2)(c2ccccc2)C(C)(C)C)C[C@]2(C)CC(=O)C[C@]12C` showed an IC50 in the test with L929 of 35.7 µM.

`Cc1cc(C)c(O[C@@H]2C[C@@H]3CC4(C[C@@H]3C2)OCC(C)(C)CO4)c(C)c1`: the concentration for half-maximal inhibition (IC50) (with L929; in test [1]) was more than 40 µg/mL in each case.

Consider `C=CC[C@@H]1C(=O)C[C@H]2C[C@@H](O[Si](c3ccccc3)(c3ccccc3)C(C)(C)C)[C@H](C)[C@H]21`, for which the IC50 in the test on L929 came out at 5.1 µM; in test [1], 16.2 µM.

With `O=C1CC(CCCCO)[C@H]2CCC3(OCCO3)[C@@H]12` (stereo not given in full), the IC50 (in the test on L929; in test [1]) was more than 40 µg/mL in each case.

On to `O[C@@H]1[C@H]2CCC3(OCCO3)[C@H]2C[C@@H]1O`, for which the IC50 (with L929; in test [1]) was more than 40 µg/mL throughout.

With `CC(C)=CC[C@@H]1C(=O)C[C@H]2C[C@@H](O[Si](c3ccccc3)(c3ccccc3)C(C)(C)C)[C@H](C)[C@H]21`, the 50% inhibitory concentration (IC50) in the test on L929 stood at 5.6 µM; in test [1], 21.7 µM.

As for `C=C1C[C@@H]2CC3(C[C@@H]2C1)OCC(C)(C)CO3`, the IC50 (in the test with L929; in test [1]) was more than 40 µg/mL each time.

For `CC(C)(C)[Si](C)(C)OC1CCCC2C1C(=O)[C@H]1CC(Br)C3(OCCO3)[C@@H]21` (stereo not given in full), the figures for the concentration for half-maximal inhibition (IC50) (in the test with L929; in test [1]) were 32 µg/mL and more than 40 µg/mL, respectively.

`C[C@H]1[C@H](O[Si](c2ccccc2)(c2ccccc2)C(C)(C)C)C[C@]2(C)CC(=O)C[C@]12C` had an IC50 with L929 of 14.3 µM.

Compound `C[C@H]1C(=O)C[C@]2(C)CC3(C[C@]12C)OCC(C)(C)CO3` came in with an IC50 with L929 of more than 150 µM.

Regarding `CCC(=O)O[C@@H]1C[C@@H]2CC3(C[C@@H]2C1)OCC(C)(C)CO3`, the IC50 (in the test on L929; in test [1]) was more than 142 µM in each case.

As for `CC1(C)COC2(C[C@@H]3CC4OC4[C@@H]3C2)OC1` (stereo not given in full), the IC50 (in the test on L929; in test [1]) was more than 40 µg/mL each time.

`C=CC[C@@H]1[C@H]2[C@H](C)C=C[C@H]2C[C@H]1O[Si](c1ccccc1)(c1ccccc1)C(C)(C)C`: the values for the IC50 (in the test on L929; in test [1]) were 7.2 µM and more than 96 µM, respectively.

In the test on L929, `C[C@@H]1[C@H](O)C[C@]2(C)CC3(C[C@]12C)OCC(C)(C)CO3` had an IC50 of more than 150 µM.

As to `C[C@H]1[C@H](O[Si](c2ccccc2)(c2ccccc2)C(C)(C)C)C[C@]2(C)CC3(C[C@]12C)OCC(C)(C)CO3`, the half-inhibitory concentration (IC50) in the test with L929 was found to be 15.8 µM. That is a double-digit micromolar value.

On to `CC(C)(C)[Si](O[C@@H]1[C@H]2CCC3(OCCO3)[C@H]2C[C@H]1O)(c1ccccc1)c1ccccc1`, for which half-maximal inhibition in the test with L929 (IC50) required 41 µM.

Regarding `C[C@@H]1[C@H](O[Si](c2ccccc2)(c2ccccc2)C(C)(C)C)C[C@]2(C)CC3(C[C@]12C)OCC(C)(C)CO3`, the half-maximal inhibitory concentration (IC50) in the test with L929 was 11.8 µM.

In the test on L929, `C[C@H]1[C@H](O)C[C@]2(C)CC3(C[C@]12C)OCC(C)(C)CO3` came in with a concentration for half-maximal inhibition (IC50) of more than 150 µM.

Turning to `C1COC2(CC[C@@H]3[C@H]4O[C@H]4C[C@@H]32)O1`, the IC50 in the test with L929 was more than 40 µg/mL.

Turning to `CC(C)(C)[Si](OC1CCCC1)(c1ccccc1)c1ccccc1`, in the test with L929, the IC50 is 61.6 µM.

`C#CC(=O)O[C@H]1C[C@@H]2C[C@H](O[Si](c3ccccc3)(c3ccccc3)C(C)(C)C)C[C@@H]2C1`: half-maximal inhibition in the test on L929 (IC50) was put at 9.3 µM.

Compound `CC(C)(C)[Si](O[C@H]1[C@H]2CCC3(OCCO3)[C@H]2C[C@@H]1O)(c1ccccc1)c1ccccc1` registered a 50% inhibitory concentration (IC50) in the test on L929 of 38.8 µM.
